“Also recorded” adds a separate entry of the source. Square brackets hold non-standard residues; d marks the D form. Peptide text beside a SMILES is read from it. pGlu = O=C1CC[C@@H](C(=O)O)N1
Columns and labels:
cGnRH-R-III [1] = target: T1, cGnRH-R-III (Gallus gallus, UniProt Q5EFE0); experiment: Inositol phosphate assay, cGnRH-R-III transfected COS-7 cells; type: cell-based, chicken
T1 sequence (Q5EFE0 1-419): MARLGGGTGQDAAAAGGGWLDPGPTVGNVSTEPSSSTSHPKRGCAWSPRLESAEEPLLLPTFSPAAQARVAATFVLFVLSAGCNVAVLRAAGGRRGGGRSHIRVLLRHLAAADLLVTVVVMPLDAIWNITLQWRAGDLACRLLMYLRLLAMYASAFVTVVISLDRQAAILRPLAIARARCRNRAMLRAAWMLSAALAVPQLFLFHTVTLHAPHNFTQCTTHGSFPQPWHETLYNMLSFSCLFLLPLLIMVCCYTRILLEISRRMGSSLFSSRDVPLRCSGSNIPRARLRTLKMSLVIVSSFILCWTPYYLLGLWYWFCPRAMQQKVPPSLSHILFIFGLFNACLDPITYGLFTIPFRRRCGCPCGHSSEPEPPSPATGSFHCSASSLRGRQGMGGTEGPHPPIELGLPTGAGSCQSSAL
Method in brief: (§1)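 COS-7 cells were electroporated with a chicken type I or type III GnRH receptor expression construct and grown in DMEM with 10% FCS, 4 mM L-glutamine and penicillin/streptomycin at 37 °C, 5% CO2. After 24 h, cells were labelled 24 h with [3H]-myo-inositol in inositol-free DMEM. They were then washed in 25 mM HEPES-DMEM with 10 mM LiCl and stimulated 1 h at 37 °C with analogue. Antagonist mode included 1 nM GnRH-II. Reactions were stopped with 10 mM formic acid. Total inositol phosphates were eluted from Dowex with 1 M ammonium formate/0.1 M formic acid. Assays were run in triplicate and fitted by non-linear regression.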

cGnRH-R-I [2] = target: T2, cGnRH-R-I (Gallus gallus, UniProt Q9DDC9); experiment: Inositol phosphate assay, cGnRH-R-I transfected COS-7 cells; type: cell-based, chicken
T2 sequence (Q9DDC9 1-375): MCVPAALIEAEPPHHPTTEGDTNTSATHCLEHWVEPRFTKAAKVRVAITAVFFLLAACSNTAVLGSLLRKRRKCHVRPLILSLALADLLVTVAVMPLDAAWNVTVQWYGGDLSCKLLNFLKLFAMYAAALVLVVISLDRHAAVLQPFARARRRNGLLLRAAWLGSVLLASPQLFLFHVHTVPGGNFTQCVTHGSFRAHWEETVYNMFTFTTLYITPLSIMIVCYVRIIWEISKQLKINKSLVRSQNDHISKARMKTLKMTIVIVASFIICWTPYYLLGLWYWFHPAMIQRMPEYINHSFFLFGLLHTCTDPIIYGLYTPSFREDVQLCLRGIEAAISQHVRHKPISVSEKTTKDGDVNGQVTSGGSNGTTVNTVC
Method in brief: as §1

cGnRH-R-III [3] = target: T1, cGnRH-R-III; experiment: Whole cell radioligand binding assay, cGnRH-R-III transfected COS-7 cells; design: species or system chicken
cGnRH-R-I [4] = target: T2, cGnRH-R-I; experiment: Whole cell radioligand binding assay, cGnRH-R-I transfected COS-7 cells; design: species or system chicken

| EC50 (cGnRH-R-III [1]) [nM] | EC50 (cGnRH-R-I [2]) [nM] | fold higher affinity for GnRH-II than for cGnRH-I (cGnRH-R-III [3]) [fold] | fold higher affinity for GnRH-II than for sGnRH-III (cGnRH-R-III [3]) [fold] | inositol phosphate accumulation, GnRH-II relative to cGnRH-I (cGnRH-R-III [1]; cGnRH-R-III transfected cells) | fold higher affinity for GnRH-II than for cGnRH-I (cGnRH-R-I [4]) [fold] | fold higher affinity for GnRH-II than for sGnRH-III (cGnRH-R-I [4]) [fold] | Molecule | inositol phosphate production potency, GnRH-II relative to cGnRH-I (cGnRH-R-I [2]; cGnRH-R-I) |
| --- | --- | --- | --- | --- | --- | --- | --- | --- |
| 21 | 10.3 |  |  |  |  |  | CC(C)C[C@H](NC(=O)[C@H](Cc1c[nH]c2ccccc12)NC(=O)CNC(=O)[C@H](Cc1ccc(O)cc1)NC(=O)[C@H](CO)NC(=O)[C@H](Cc1c[nH]c2ccccc12)NC(=O)[C@H](Cc1c[nH]cn1)NC(=O)[C@@H]1CCC(=O)N1)C(=O)N1CCC[C@H]1C(=O)NCC(N)=O [sGnRH-III] ([pGlu]HWSYGWLPG-NH2) |  |
|  |  | 35 | 16 | six times more effective | 21 | 16 | GnRH-II ([pGlu]HWSHGWYPG-NH2; ends and bridges not checked; UniProt O43555 24-33, looked up) | four times more potent; also recorded: four times more potently |
